In ChEMBL document CHEMBL2331408, “Discovery and structure-activity relationships of pyrrolone antimalarials” (J Med Chem, 2013):

Columns and labels:
[1] = Partition coefficient, log D of the compound at pH 7.4 by HPLC analysis; format: physicochemical; settings: octanol/water
In short: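 LogD at pH 7.4 measured with a chromatographic gLogD technique.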

[2] = (§1) Intrinsic clearance in mouse liver microsomes at 1 uM by LC/MS analysis; format: ADME, Microsome; settings: liver microsomes, read-out: CLH
In short: (§2)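 Mouse hepatic microsomes; in vitro intrinsic clearance from compound degradation during incubation, expressed as μL/min/mg.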

[3] = Drug metabolism in mouse liver microsomes assessed as mono-oxygenation at 1 uM by LC/MS analysis; format: ADME, Microsome
Liver = experiment: as §1; format: ADME, Microsome; settings: microsomes, 1 µM; in short: as §2
[4] = Drug metabolism in mouse liver microsomes assessed as bis-oxygenation at 1 uM by LC/MS analysis; format: ADME, Microsome
[5] = Drug metabolism in mouse liver microsomes assessed as morpholine ring cleavage at 1 uM by LC/MS analysis; format: ADME, Microsome

| SMILES | logD [1] | Microsomal intrinsic clearance (CLint) (Liver) [µL/min/mg] | also measured |
| --- | --- | --- | --- |
| CCOC(=O)C1=C(O)/C(=C\c2cc(C)n(-c3ccc(F)cc3)c2C)N=C1C | 2.9 |  | microsomal CLint at 1 µM [2]: 94 µL/min/mg; Drug metabolism [3]: Active |
| CCOC(=O)C1=C(C)N/C(=C/c2cc(C)n(-c3cc(OC)c(OC)c(OO)c3)c2C)C1=O | 2.6 |  | microsomal CLint at 1 µM [2]: 63 µL/min/mg |
| CCOC(=O)C1=C(C)N/C(=C/c2cc(C)n(-c3cccc(OC)c3)c2C)C1=O | 2.9 | 150 |  |
| CCOC(=O)C1=C(C)N/C(=C/c2cc(C)n(-c3ccc(SC(F)(F)F)cc3)c2C)C1=O |  | 76 | Drug metabolism [3]: Active |
| CCOC(=O)C1=C(C)N/C(=C/c2cc(C)n(-c3ccc(S(=O)(=O)C(F)(F)F)cc3)c2C)C1=O |  | 58 |  |
| CCOC(=O)C1=C(C)N/C(=C/c2cc(C)n(-c3ccc(SC)cc3)c2C)C1=O |  | 66 | Drug metabolism [3]: Active |
| CCOC(=O)C1=C(C)N/C(=C/c2cc(C)n(-c3ccncc3)c2C)C1=O | 3.2 | 61 | Drug metabolism [4]: Active; Drug metabolism [3]: Active |
| CCOC(=O)C1=C(C)N/C(=C/c2cc(C)n(-c3cccnc3)c2C)C1=O | 2.1 | 82 |  |
| CCOC(=O)C1=C(C)N/C(=C/c2cc(C)n(-c3ccc(N4CCOCC4)cc3)c2C)C1=O | 3.3 | 31 | Drug metabolism [5]: Active |
| CCOC(=O)C1=C(C)N/C(=C/c2cc(C)n(Cc3ccc(C(F)(F)F)cc3)c2C)C1=O |  | 100 |  |
| CCOC(=O)C1=C(C)N/C(=C/c2cc(C)n(-c3ccc(CN4CCCCC4)cc3)c2C)C1=O | 8.5 | 60 |  |
| CCOC(=O)C1=C(C)N/C(=C/c2cc(C)n(-c3ccc(CN4CCOCC4)cc3)c2C)C1=O | 6.7 | 56 |  |
| CCOC(=O)C1=C(C)N/C(=C/c2cc(C)n(-c3ccc(CN(C)C)cc3)c2C)C1=O | 8.3 | 31 |  |
| CCOC(=O)C1=C(C)N/C(=C/c2ccn(-c3ccccc3C(F)(F)F)c2)C1=O |  | 160 |  |
